Laboratory results taken from ChEMBL document CHEMBL5653612, “Catalytic site remodelling of the DOT1L methyltransferase by selective inhibitors” (Nat Commun, 2012).
Each block holds one compound with its values, some of them ahead of it. The source made the active and inactive calls. No cut-off for these calls is given here.

Key:
[1] = biological target: T1, Histone-lysine N-methyltransferase, H3 lysine-79 specific (Homo sapiens, UniProt Q8TEK3); assay: Inhibition of recombinant N-terminal DOT1L (1 to 420 residues) (unknown origin) expressed in Escherichia coli (DE3) using [3H]-SAM as substrate preincubated for 30 mins followed by substrate addition and measured after 2 hrs by Topcount reader analysis
[2] = biological target: T1, Histone-lysine N-methyltransferase, H3 lysine-79 specific; assay: Binding affinity to recombinant N-terminal DOT1L (1 to 420 residues) (unknown origin) expressed in Escherichia coli (DE3) assessed as dissociation constant by surface plasmon resonance assay
[3] = biological target: T1, Histone-lysine N-methyltransferase, H3 lysine-79 specific; assay: Binding affinity to recombinant N-terminal DOT1L (1 to 420 residues) (unknown origin) expressed in Escherichia coli (DE3) assessed as dissociation constant by SPR analysis
[4] = system: MV4-11; assay: Downregulation of H3K79me2 in human MV4-11 cells habouring MLL/AF4 fusion protein measured upto 48 hrs by immuno blot analysis; assay type: functional, cell-based
[5] = Apparent permeability across basolateral to apical side in human Caco-2 cells at 10 uM incubated for 90 mins at pH 7.4 by LC/MS analysis; assay type: ADME, cell-based; conditions: Caco-2, pH 7.4
[6] = Apparent permeability across apical to basolateral side in human Caco-2 cells at 10 uM incubated for 90 mins at pH 7.4 by LC/MS analysis; assay type: ADME, cell-based; conditions: Caco-2, pH 7.4
[7] = system: MOLM-13; assay: Downregulation of H3K79me2 in human MOLM-13 cells measured for 3 to 7 days by immuno blot analysis; assay type: functional, cell-based; conditions: dose 1.0 µM, time 3-7 day
In short: (§1)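 Exponentially growing Molm13 cells were plated at 2 × 10^5 per well in 2 ml and exposed to 1 μM compound or DMSO for the indicated times. Extracted histones (3 μg) were run on 10% Bis-Tris gels and transferred to nitrocellulose. Blots were probed with primary antibody (1:1000 in 5% milk/TBS-T), then anti-rabbit secondary, with chemiluminescent detection.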

[8] = biological target: Histone-lysine N-methyltransferase SUV39H2 (Homo sapiens) (UniProt Q9H5I1); assay: Inhibition of SUV39H2 (unknown origin) using H3 1-25 peptide in presence of SAM
In short: (§2)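 Radiometric methyltransferase panel in which 3H-SAM, at or below each enzyme's Km, methylates biotinylated peptide substrates. They were quenched with 7.5 M guanidine-HCl, diluted, captured on streptavidin flash plates for 1 h, and counted by scintillation.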

[9] = biological target: Histone-lysine N-methyltransferase EHMT2 (Homo sapiens) (UniProt Q96KQ7); assay: Inhibition of G9a (unknown origin) using H3 1-25 peptide in presence of SAM; in short: as §2
[10] = cells; conditions: Homo sapiens, A-431
[11] = species on record: Homo sapiens; assay: Inhibition of PRC2 (unknown origin) using H3 21-44 peptide in presence of SAM; in short: as §2
[12] = biological target: Histone-lysine N-methyltransferase SETD7 (Homo sapiens) (UniProt Q8WTS6); assay: Inhibition of SETD7 (unknown origin) using H3 1-25 peptide in presence of SAM; in short: as §2
[13] = system: MOLM-13; assay: Downregulation of H3K79me2 in human MOLM-13 cells at 1 uM by immuno blot analysis; assay type: functional, cell-based; conditions: time 3-7 day, TDE = time-dependent effect; in short: as §1
[14] = biological target: N-lysine methyltransferase KMT5A (Homo sapiens) (UniProt Q9NQR1); assay: Inhibition of SETD8 (unknown origin) using […] in presence of SAM; in short: as §2
[15] = biological target: DNA (cytosine-5)-methyltransferase 1 (Homo sapiens) (UniProt P26358); assay: Inhibition of DNMT1 (unknown origin) using ds-DNA peptide in presence of SAM; in short: as §2
[16] = biological target: Histone-lysine N-methyltransferase KMT5B (Homo sapiens) (UniProt Q4FZB7); assay: Inhibition of […] (unknown origin) using H4 K20Me1 peptide in presence of SAM; in short: as §2
[17] = biological target: T2, Protein arginine N-methyltransferase 5 (Homo sapiens, UniProt O14744); assay: Inhibition of PRMT5 (unknown origin) using H4 1-24 peptide in presence of SAM; in short: as §2
[18] = biological target: Histone-lysine N-methyltransferase 2A (Homo sapiens) (UniProt Q03164); assay: Inhibition of MLL (unknown origin) using H3 1-25 peptide in presence of SAM; in short: as §2
[19] = cells; conditions: Homo sapiens, MCF-10A
[20] = biological target: Histone-lysine N-methyltransferase SETDB1 (Homo sapiens) (UniProt Q15047); assay: Inhibition of SETDB1 (unknown origin) using H3 1-25 peptide in presence of SAM; in short: as §2
[21] = biological target: Histone-lysine N-methyltransferase EHMT1 (Homo sapiens) (UniProt Q9H9B1); assay: Inhibition of EHMT1 (unknown origin) using H3 1-25 peptide in presence of SAM; in short: as §2
[22] = biological target: Protein arginine N-methyltransferase 3 (Homo sapiens) (UniProt O60678); assay: Inhibition of PRMT3 (unknown origin) using H3 1-24 peptide in presence of SAM; in short: as §2
[23] = biological target: Histone-lysine N-methyltransferase KMT5C (Homo sapiens) (UniProt Q86Y97); assay: Inhibition of SUV420H2 (unknown origin) using H4 K20Me1 peptide in presence of SAM; in short: as §2
[24] = biological target: T2, Protein arginine N-methyltransferase 5; assay: Inhibition of human PRMT5; in short: as §2

T1 sequence (Q8TEK3 whole entry, the tested form may be a part): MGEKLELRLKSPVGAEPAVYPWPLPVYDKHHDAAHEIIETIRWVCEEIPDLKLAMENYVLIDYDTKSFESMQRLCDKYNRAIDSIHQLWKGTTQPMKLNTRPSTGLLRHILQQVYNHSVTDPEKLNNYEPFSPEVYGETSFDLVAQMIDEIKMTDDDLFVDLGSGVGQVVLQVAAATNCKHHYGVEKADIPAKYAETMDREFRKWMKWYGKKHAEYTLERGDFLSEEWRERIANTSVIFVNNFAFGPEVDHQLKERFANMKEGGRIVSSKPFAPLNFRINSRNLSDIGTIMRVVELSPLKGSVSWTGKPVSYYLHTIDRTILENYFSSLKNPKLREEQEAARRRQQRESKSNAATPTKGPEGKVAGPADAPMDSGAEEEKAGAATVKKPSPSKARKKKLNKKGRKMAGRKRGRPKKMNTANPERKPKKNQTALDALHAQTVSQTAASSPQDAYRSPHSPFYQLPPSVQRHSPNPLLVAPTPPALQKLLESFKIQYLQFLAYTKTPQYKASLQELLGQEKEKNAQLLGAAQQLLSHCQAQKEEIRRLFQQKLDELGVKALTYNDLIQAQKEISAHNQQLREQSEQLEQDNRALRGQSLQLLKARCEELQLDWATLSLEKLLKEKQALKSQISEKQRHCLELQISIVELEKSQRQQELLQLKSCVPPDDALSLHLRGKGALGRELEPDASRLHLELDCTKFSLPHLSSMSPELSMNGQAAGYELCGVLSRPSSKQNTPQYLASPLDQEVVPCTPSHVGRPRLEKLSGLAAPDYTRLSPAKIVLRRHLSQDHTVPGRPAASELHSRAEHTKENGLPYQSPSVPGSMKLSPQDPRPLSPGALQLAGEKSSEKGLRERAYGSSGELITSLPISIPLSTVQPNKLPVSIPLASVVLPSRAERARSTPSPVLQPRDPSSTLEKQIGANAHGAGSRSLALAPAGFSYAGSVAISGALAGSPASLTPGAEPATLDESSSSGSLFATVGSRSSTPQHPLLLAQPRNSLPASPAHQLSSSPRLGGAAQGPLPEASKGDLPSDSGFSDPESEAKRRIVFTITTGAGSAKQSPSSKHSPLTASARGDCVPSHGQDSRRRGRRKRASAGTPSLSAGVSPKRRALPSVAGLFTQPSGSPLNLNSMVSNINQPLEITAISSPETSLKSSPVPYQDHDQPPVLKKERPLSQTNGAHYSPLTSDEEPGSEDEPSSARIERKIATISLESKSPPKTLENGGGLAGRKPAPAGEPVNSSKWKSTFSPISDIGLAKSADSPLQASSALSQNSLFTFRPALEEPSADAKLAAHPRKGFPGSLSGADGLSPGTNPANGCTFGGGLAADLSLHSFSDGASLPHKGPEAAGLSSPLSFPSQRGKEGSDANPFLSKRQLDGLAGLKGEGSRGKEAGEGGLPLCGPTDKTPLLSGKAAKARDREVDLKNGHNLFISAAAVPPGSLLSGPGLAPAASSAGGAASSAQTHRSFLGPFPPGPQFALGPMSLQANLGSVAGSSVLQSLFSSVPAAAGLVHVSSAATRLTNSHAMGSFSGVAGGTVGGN
T2 sequence (O14744 whole entry): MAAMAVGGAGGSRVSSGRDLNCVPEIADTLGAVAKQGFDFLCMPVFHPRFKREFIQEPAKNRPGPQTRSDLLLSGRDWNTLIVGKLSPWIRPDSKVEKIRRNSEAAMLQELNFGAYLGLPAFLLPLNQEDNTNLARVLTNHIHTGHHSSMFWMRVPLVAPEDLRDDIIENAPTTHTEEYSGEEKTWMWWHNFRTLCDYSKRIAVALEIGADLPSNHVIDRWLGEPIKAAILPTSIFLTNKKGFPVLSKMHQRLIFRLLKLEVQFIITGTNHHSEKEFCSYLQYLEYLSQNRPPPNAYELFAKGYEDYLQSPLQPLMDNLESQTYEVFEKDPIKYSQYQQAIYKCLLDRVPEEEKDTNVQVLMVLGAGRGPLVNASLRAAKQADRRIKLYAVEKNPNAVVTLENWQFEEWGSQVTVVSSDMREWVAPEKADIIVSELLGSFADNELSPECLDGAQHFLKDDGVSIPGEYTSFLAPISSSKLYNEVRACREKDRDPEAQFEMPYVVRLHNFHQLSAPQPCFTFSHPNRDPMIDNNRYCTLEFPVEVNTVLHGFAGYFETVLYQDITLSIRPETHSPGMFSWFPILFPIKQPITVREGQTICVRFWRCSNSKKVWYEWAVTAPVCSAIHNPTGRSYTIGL
Histone-lysine N-methyltransferase EHMT1 (Homo sapiens), sequence (Q9H9B1 whole entry): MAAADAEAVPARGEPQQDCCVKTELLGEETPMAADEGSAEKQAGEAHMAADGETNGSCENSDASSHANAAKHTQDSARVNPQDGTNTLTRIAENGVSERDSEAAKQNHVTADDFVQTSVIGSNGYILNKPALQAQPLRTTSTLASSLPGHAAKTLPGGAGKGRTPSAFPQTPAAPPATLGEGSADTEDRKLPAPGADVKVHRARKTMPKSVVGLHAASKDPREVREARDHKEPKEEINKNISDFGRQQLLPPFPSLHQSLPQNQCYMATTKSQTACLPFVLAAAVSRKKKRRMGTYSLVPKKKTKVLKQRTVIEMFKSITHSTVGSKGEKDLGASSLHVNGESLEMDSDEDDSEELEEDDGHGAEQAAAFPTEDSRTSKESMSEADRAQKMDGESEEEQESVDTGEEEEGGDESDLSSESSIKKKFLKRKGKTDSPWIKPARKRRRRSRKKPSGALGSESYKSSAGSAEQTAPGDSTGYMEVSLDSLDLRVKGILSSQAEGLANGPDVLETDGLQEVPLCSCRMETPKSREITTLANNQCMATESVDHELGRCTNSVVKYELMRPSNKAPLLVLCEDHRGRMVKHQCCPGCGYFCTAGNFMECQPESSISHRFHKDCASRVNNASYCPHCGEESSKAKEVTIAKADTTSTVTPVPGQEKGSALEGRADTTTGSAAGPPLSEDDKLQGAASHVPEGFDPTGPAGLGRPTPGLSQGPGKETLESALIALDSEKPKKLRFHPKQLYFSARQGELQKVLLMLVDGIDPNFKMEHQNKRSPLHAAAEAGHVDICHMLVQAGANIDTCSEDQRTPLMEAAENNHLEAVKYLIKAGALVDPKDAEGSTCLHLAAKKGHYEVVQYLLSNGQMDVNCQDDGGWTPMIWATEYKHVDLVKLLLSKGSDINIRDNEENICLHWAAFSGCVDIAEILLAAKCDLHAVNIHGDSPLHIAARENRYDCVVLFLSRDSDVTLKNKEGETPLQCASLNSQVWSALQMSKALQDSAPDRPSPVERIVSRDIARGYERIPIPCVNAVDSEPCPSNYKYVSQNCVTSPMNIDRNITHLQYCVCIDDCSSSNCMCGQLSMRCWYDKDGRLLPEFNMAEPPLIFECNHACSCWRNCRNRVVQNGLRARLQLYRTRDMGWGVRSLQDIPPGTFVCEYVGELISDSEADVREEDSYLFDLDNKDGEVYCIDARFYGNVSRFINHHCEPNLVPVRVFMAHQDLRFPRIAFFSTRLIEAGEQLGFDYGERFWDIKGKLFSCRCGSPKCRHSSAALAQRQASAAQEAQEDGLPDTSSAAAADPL
DNA (cytosine-5)-methyltransferase 1 (Homo sapiens), sequence (P26358 whole entry): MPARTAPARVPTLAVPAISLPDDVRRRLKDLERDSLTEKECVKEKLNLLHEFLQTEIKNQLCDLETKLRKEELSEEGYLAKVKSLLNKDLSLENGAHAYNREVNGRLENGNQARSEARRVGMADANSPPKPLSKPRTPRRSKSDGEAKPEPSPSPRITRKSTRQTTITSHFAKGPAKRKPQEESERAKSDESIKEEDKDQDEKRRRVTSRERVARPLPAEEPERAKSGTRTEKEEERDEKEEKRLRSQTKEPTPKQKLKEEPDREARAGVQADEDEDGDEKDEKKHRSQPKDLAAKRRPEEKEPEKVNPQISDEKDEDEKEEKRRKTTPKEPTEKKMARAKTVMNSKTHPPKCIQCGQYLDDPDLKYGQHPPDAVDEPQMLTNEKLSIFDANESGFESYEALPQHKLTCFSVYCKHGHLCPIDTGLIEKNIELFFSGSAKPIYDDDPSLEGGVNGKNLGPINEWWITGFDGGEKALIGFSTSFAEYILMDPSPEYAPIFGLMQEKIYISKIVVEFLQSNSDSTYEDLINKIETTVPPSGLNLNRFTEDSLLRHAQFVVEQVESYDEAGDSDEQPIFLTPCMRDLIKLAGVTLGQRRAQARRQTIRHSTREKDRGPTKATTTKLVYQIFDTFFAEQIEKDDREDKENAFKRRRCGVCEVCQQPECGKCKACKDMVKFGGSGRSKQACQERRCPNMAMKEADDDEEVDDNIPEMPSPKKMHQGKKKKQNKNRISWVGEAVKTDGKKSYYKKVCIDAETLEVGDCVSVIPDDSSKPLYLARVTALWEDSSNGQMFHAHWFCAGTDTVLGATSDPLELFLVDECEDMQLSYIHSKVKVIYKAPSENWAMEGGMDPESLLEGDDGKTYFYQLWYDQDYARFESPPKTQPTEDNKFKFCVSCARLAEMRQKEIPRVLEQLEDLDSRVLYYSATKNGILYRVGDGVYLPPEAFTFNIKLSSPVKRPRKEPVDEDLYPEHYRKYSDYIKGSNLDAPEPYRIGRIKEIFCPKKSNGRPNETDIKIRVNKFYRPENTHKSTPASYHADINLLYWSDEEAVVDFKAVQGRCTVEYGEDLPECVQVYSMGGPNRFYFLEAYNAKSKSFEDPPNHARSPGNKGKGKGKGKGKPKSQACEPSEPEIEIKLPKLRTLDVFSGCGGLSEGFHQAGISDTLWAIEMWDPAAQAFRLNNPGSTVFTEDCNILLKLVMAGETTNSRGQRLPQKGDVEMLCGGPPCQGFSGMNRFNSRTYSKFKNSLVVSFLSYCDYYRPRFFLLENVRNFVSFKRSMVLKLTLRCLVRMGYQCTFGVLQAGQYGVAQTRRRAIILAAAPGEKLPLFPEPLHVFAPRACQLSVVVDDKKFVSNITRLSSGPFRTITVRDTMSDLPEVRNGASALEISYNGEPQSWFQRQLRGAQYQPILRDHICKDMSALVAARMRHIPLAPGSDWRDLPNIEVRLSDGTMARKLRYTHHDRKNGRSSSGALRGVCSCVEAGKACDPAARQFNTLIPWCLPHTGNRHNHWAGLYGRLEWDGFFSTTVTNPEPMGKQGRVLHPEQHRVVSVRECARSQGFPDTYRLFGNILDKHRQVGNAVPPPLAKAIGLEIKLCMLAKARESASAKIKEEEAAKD

IC50 [1]: Not Active
Structure (SMILES): CC(C)N(CCCNC(=O)c1ccc(C(C)(C)C)cc1)C[C@H]1O[C@@H](n2cnc3c(N)ncnc32)[C@H](O)[C@@H]1O

IC50 ([1]; read-out: IC50): 40.3 nM
Kd [2]: 26.9 nM
Kd [3]: 26.9 nM
Structure (SMILES): Cc1ccc(NC(=O)NCCCN(C[C@H]2O[C@@H](n3cnc4c(N)ncnc43)[C@H](O)[C@@H]2O)C(C)C)cc1
Activity [4]: Active

Papp B→A at 1.5 h, 10 µM [5]: 31.1 ×10⁻⁶ cm/s
Papp A→B at 1.5 h, 10 µM [6]: 68.2 ×10⁻⁶ cm/s
Structure (SMILES): COCCc1ccc(OCC(O)CNC(C)C)cc1 (configuration not stated) [METOPROLOL]

Papp B→A at 1.5 h, 10 µM [5]: 5.4 ×10⁻⁶ cm/s
inhibition [8]: inactive
inhibition [9]: inactive
IC50 [10]: 264 nM
inhibition [11]: inactive
inhibition [12]: inactive
inhibition [14]: inactive
inhibition [15]: inactive
inhibition [16]: inactive
inhibition [17]: inactive
inhibition [18]: inactive
inhibition [20]: inactive
inhibition [21]: inactive
inhibition [22]: inactive
inhibition [23]: inactive
IC50 [24]: 500 nM
Structure (SMILES): CC(C)N(CCCNC(=O)Nc1ccc(C(C)(C)C)cc1)C[C@H]1O[C@@H](n2ccc3c(N)ncnc32)[C@H](O)[C@@H]1O
Activity [7]: Dose-Dependent Effect
Activity [4]: Active
Activity [13]: Tde
IC50 [19]: 84 nM
